# Results from different studies.
# Target: BDNF/NT-3 growth factors receptor (NTRK2, Homo sapiens, UniProt Q16620)
Structure (SMILES),observed,mode,method,tested at,inhibition
CNC(=O)c1cc(Oc2ccc(NC(=O)Nc3ccc(Cl)c(C(F)(F)F)c3)cc2)ccn1,cell-free assay,,,0.3 µM,14%
O=C(Nc1ccc(Cl)cc1)Nc1cccc(C(=O)Nc2ccc3[nH]ncc3c2)c1,enzyme activity,inhibitor,FRET,1 µM,18.8%
CC/C(=N\NC(=O)NCc1cccc(O)c1)c1ccc(O)c(C)c1O,enzyme activity,inhibitor,,0.1 µM,2.2%
CNC(=O)c1cc2c(Oc3ccc(NC(=O)C4(C(=O)Nc5ccc(F)cc5)CC4)cc3)ccnc2cc1OC,enzyme activity,inhibitor,radiometric,1 µM,100%
O=C(Nc1ccc(OC(F)(F)F)cc1)Nc1cccc(C(=O)Nc2ccc3[nH]ncc3c2)c1,enzyme activity,inhibitor,FRET,1 µM,14.5%
COc1cc2ncnc(Nc3ccc(Oc4ccccc4)cc3C)c2cc1OC,enzyme activity,inhibitor,,1 µM,11%
CN1CC(Oc2cnc(C#N)cc2-c2ccn3nc(NC(=O)C4CC4)cc3c2)C1,enzyme activity,inhibitor,,1 µM,4%
O=C(Nc1cccc(Cl)c1)Nc1cccc(C(=O)Nc2ccc3[nH]ncc3c2)c1,enzyme activity,inhibitor,FRET,1 µM,20.2%
CCCS(=O)(=O)Nc1ccc(F)c(C(=O)c2c[nH]c3ncc(-c4ccc(Cl)cc4)cc23)c1F,enzyme activity,inhibitor,,1 µM,< 10%
COc1cc2ncnc(Nc3ccc(Oc4ccccc4)c(C)c3C)c2cc1OC,enzyme activity,inhibitor,,1 µM,-3%
